Measurements: ChEMBL document CHEMBL1770061, “Synthesis and antiproliferative activity of new cytotoxic azanaphthoquinone pyrrolo-annelated derivatives: Part II” (Bioorg Med Chem Lett, 2011)
In brackets after ≈: the same amount, converted by molar mass. Activity calls are given as the source filed them. The calls are words filed in the database; no cut-off is given here.

Legend:
SK-OV-3 [1] = assay: Antiproliferative activity against human SKOV3 cells after 48 hrs by XTT assay; format: functional, cell-based; conditions: SK-OV-3, 48 h
How it was run: (§1)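 Compounds dissolved in DMSO were added as a 10-point half-log dilution series, with final DMSO adjusted to 0.3%. Cells were incubated 45 h at 37 °C/5% CO2, then XTT (1 mg/ml) plus PMS was added for 3 h more (48 h total). Absorbance was read at 490 nm. Untreated cells were set as 0% inhibition and cell-free blanks as 100%. EC50 was fitted by nonlinear regression from ≥2 independent assays and reported as mean ± SD.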

SF-268 [2] = assay: Antiproliferative activity against human SF268 cells after 48 hrs by XTT assay; format: functional, cell-based; conditions: SF-268, 48 h
How it was run: (§2)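 Compounds were added from DMSO stocks as a 10-point half-log dilution series, with final DMSO adjusted to 0.3%. Cells were incubated for 45 h at 37 °C/5% CO2, then with 1 mg/ml XTT plus PMS for a further 3 h. Absorbance at 490 nm was read after 48 h total. Untreated cells were set as 0% and cell-free blanks as 100% inhibition. EC50 came from nonlinear regression of at least two independent assays.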

[3] = Antiproliferative activity against human KB/HeLa cells after 48 hrs by XTT assay; format: functional, cell-based; how it was run: as §2
NCI-H460 [4] = assay: Antiproliferative activity against human NCI-H460 cells after 48 hrs by XTT assay; format: functional, cell-based; conditions: NCI-H460, 48 h; how it was run: as §2
[5] = Antiproliferative activity against human RKOp27IND cells after 48 hrs by XTT assay; format: functional, cell-based; how it was run: as §1
[6] = Antiproliferative activity against human RKOp27 cells after 48 hrs by XTT assay; format: functional, cell-based; conditions: RKOp27, 48 h; how it was run: as §2
SF-268 [7] = assay: Antiproliferative activity against human SF268 cells assessed as growth inhibition at 3.16 ug/ml after 48 hrs by XTT assay; format: functional; conditions: for inhibition at 3.16 µg/mL: SF-268, 48 h
How it was run: (§3)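 This is the same 48 h XTT assay: 10-point half-log series, 0.3% final DMSO, 3 h XTT/PMS, A490, with untreated cells as 0% and blanks as 100% inhibition. Inhibition at the highest tested concentration was scored as none (<30%) or moderate (≥30%).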

[8] = (§4) Antiproliferative activity against human KB/HeLa cells assessed as growth inhibition at 3.16 ug/ml after 48 hrs by XTT assay; format: functional; how it was run: as §3
[9] = (§5) Antiproliferative activity against human RKOp27 cells assessed as growth inhibition at 3.16 ug/ml after 48 hrs by XTT assay; format: functional; conditions: RKOp27, 48 h; how it was run: as §3
[10] = (§6) Antiproliferative activity against human RKOp27IND cells assessed as growth inhibition at 3.16 ug/ml after 48 hrs by XTT assay; format: functional; how it was run: as §3
SK-OV-3 [11] = assay: Antiproliferative activity against human SKOV3 cells assessed as growth inhibition at 3.16 ug/ml after 48 hrs by XTT assay; format: functional; conditions: for inhibition at 3.16 µg/mL: SK-OV-3, 48 h; how it was run: as §3
NCI-H460 [12] = assay: Antiproliferative activity against human NCI-H460 cells assessed as growth inhibition at 3.16 ug/ml after 48 hrs by XTT assay; format: functional; conditions: for inhibition at 3.16 µg/mL: NCI-H460, 48 h; how it was run: as §3
[13] = Chemical stability of the compound in KH2PO4/Na2HPO4 buffer at pH 5.5 after 6 hrs by NMR spectroscopy; format: physicochemical; conditions: pH 5.5, 6 h
How it was run: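 Compounds were exposed at 37 °C to a KH2PO4/Na2HPO4 buffer at pH 5.5, prepared according to the European Pharmacopoeia.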

KB = assay: as §4; format: functional; how it was run: as §3
RKOp27 = assay: as §5; format: functional; how it was run: as §3
Homo sapiens = species on record: Homo sapiens; assay: as §6; format: functional; how it was run: as §3

For `O=C1c2c(O)ccc(O)c2C(=O)c2c(NCCNCCO)ccc(NCCNCCO)c21` [MITOXANTRONE], the EC50 (SK-OV-3 [1]) was 0.121 µg/mL (≈ 0.272 µM), the EC50 (SF-268 [2]) was 0.315 µg/mL (≈ 0.709 µM) and the EC50 [3] was 0.355 µg/mL (≈ 0.799 µM). It also gave an EC50 (NCI-H460 [4]) of 0.122 µg/mL (≈ 0.275 µM), an EC50 [5] of 0.763 µg/mL (≈ 1.72 µM) and an EC50 [6] of 0.0865 µg/mL (≈ 0.195 µM).

Compound `CN(C)CCCc1c[nH]c2c1C(=O)c1ccncc1C2=O` has an inhibition at 3.16 µg/mL (SF-268 [7]) of under 30%, an inhibition at 3.16 µg/mL [8] of under 30% and an inhibition at 3.16 µg/mL [9] of under 30%. For the same compound, the inhibition at 3.16 µg/mL [10] was under 30% and the inhibition at 3.16 µg/mL (SK-OV-3 [11]) was under 30%.

For `O=C1c2ccncc2C(=O)c2c1ccn2CCCCCCC1CO1` (centres undefined), the inhibition at 3.16 µg/mL (NCI-H460 [12]) was under 30%, the inhibition at 3.16 µg/mL (SF-268 [7]) was under 30% and the inhibition at 3.16 µg/mL [8] was under 30%. The inhibition at 3.16 µg/mL [9] was under 30%, the inhibition at 3.16 µg/mL [10] was under 30% and the Stability [13] was “Stable”. The inhibition at 3.16 µg/mL (SK-OV-3 [11]) was under 30%.

`CN(C)CCc1cn(CCCCN2CC2)c2c1C(=O)c1ccncc1C2=O` showed an EC50 (SK-OV-3 [1]) of 1.51 µg/mL (≈ 4.12 µM), an EC50 (SF-268 [2]) of 1.39 µg/mL (≈ 3.8 µM) and an EC50 [3] of 0.512 µg/mL (≈ 1.4 µM). For the same compound, the EC50 (NCI-H460 [4]) was 0.722 µg/mL (≈ 1.97 µM), the EC50 [5] was 1.35 µg/mL (≈ 3.68 µM) and the EC50 [6] was 0.205 µg/mL (≈ 0.559 µM).

`CN(C)CCCn1cc(CCN(C)C)c2c1C(=O)c1cnccc1C2=O` showed an EC50 (SK-OV-3 [1]) of over 3.16 µg/mL, an EC50 (SF-268 [2]) of over 3.16 µg/mL and an EC50 [3] of over 3.16 µg/mL. For the same compound, the EC50 (NCI-H460 [4]) was over 3.16 µg/mL, the EC50 [5] was over 3.16 µg/mL and the EC50 [6] was over 3.16 µg/mL.

With `CS(=O)(=O)OCCn1ccc2c1C(=O)c1cnccc1C2=O` the inhibition at 3.16 µg/mL (SF-268 [7]) was under 30%, the inhibition at 3.16 µg/mL [8] was under 30% and the inhibition at 3.16 µg/mL [9] was under 30%. The inhibition at 3.16 µg/mL [10] was at least 30%, the EC50 (NCI-H460 [4]) was over 3.16 µg/mL and the inhibition at 3.16 µg/mL (SK-OV-3 [11]) was under 30%.

Work on `O=C1c2ccncc2C(=O)c2c1ccn2CC1CO1` (centres undefined) yielded an EC50 (SK-OV-3 [1]) of 0.265 µg/mL (≈ 1.04 µM), an EC50 (SF-268 [2]) of 0.2 µg/mL (≈ 0.787 µM) and an EC50 [3] of 0.062 µg/mL (≈ 0.244 µM). For the same compound, the Stability [13] was “Stable”, the EC50 (NCI-H460 [4]) was 0.062 µg/mL (≈ 0.244 µM) and the EC50 [5] was 1.3 µg/mL (≈ 5.11 µM). For the same compound, the EC50 [6] was 0.026 µg/mL (≈ 0.102 µM).

`CS(=O)(=O)OCCCCCCCn1ccc2c1C(=O)c1cnccc1C2=O` gave an inhibition at 3.16 µg/mL (NCI-H460 [12]) of under 30%, an inhibition at 3.16 µg/mL (SF-268 [7]) of under 30% and an inhibition at 3.16 µg/mL [8] of under 30%. The inhibition at 3.16 µg/mL [9] was under 30%, the inhibition at 3.16 µg/mL [10] was under 30% and the inhibition at 3.16 µg/mL (SK-OV-3 [11]) was under 30%.

Compound `O=C1c2ccncc2C(=O)c2c1ccn2CCCC(O)CN1CC1` (centres undefined) has an inhibition at 3.16 µg/mL (SF-268 [7]) of under 30%, an inhibition at 3.16 µg/mL [10] of under 30% and an EC50 [3] of over 3.16 µg/mL. The EC50 (NCI-H460 [4]) was over 3.16 µg/mL, the EC50 [6] was over 3.16 µg/mL and the inhibition at 3.16 µg/mL (SK-OV-3 [11]) was under 30%.

For `CNCCn1cc(CCN(C)C)c2c1C(=O)c1cnccc1C2=O`, the EC50 (SK-OV-3 [1]) was over 3.16 µg/mL, the EC50 (SF-268 [2]) was over 3.16 µg/mL and the EC50 [3] was over 3.16 µg/mL. The EC50 (NCI-H460 [4]) was over 3.16 µg/mL, the EC50 [5] was over 3.16 µg/mL and the EC50 [6] was over 3.16 µg/mL.

With `CN(C)CCc1cn(CCNCCO)c2c1C(=O)c1ccncc1C2=O` the inhibition at 3.16 µg/mL (NCI-H460 [12]) was under 30%, the EC50 (SF-268 [2]) was over 3.16 µg/mL and the inhibition at 3.16 µg/mL [10] was under 30%. For the same compound, the EC50 [3] was over 3.16 µg/mL, the EC50 [6] was over 3.16 µg/mL and the inhibition at 3.16 µg/mL (SK-OV-3 [11]) was under 30%.

With `CN(C)CCc1cn(CCOS(C)(=O)=O)c2c1C(=O)c1ccncc1C2=O` the inhibition (NCI-H460 [12]) was “inactive”, the inhibition at 3.16 µg/mL (NCI-H460 [12]) was under 30% and the inhibition (SF-268 [7]) was “inactive”. The inhibition (KB) was “inactive”, the inhibition at 3.16 µg/mL [9] was under 30% and the inhibition (RKOp27) was “inactive”. For the same compound, the inhibition at 3.16 µg/mL [10] was under 30%, the inhibition (Homo sapiens) was “inactive” and the inhibition (SK-OV-3 [11]) was “inactive”.

For `O=C1c2ccncc2C(=O)c2c1ccn2CCCCN1CC1`, the EC50 (SK-OV-3 [1]) was 2.19 µg/mL (≈ 7.4 µM), the EC50 (SF-268 [2]) was 1.89 µg/mL (≈ 6.41 µM) and the EC50 [3] was 0.549 µg/mL (≈ 1.86 µM). For the same compound, the EC50 (NCI-H460 [4]) was 0.727 µg/mL (≈ 2.46 µM), the EC50 [5] was 2.23 µg/mL (≈ 7.55 µM) and the EC50 [6] was 0.299 µg/mL (≈ 1.01 µM).

`O=C1c2ccncc2C(=O)c2c1ccn2CCCCCCC(O)CN1CC1` (centres undefined) gave an inhibition at 3.16 µg/mL (SF-268 [7]) of under 30%, an inhibition at 3.16 µg/mL [10] of under 30% and an EC50 [3] of over 3.16 µg/mL. It also gave an EC50 (NCI-H460 [4]) of over 3.16 µg/mL, an EC50 [6] of over 3.16 µg/mL and an inhibition at 3.16 µg/mL (SK-OV-3 [11]) of under 30%.

In the case of `CN(C)CCc1cn(CCO)c2c1C(=O)c1ccncc1C2=O`, the inhibition at 3.16 µg/mL (NCI-H460 [12]) is reported as under 30%, the inhibition at 3.16 µg/mL (SF-268 [7]) is reported as under 30% and the inhibition at 3.16 µg/mL [10] is reported as under 30%. The EC50 [3] was over 3.16 µg/mL, the EC50 [6] was over 3.16 µg/mL and the inhibition at 3.16 µg/mL (SK-OV-3 [11]) was under 30%.
